In ChEMBL document CHEMBL1781899, “Synthesis of N-substituted 2-[(1E)-alkenyl]-4-(1H)-quinolone derivatives as antimycobacterial agents against non-tubercular mycobacteria” (Eur J Med Chem, 2011):
≈ marks a conversion by molar mass, not a printed value.

Key:
[1] = Cytotoxicity against human MRC5 cells assessed as cell viability at 100 uM after 72 hrs by XTT assay; type: cell-based; details: read-out: Activity
Outline: (§1)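 MRC-5 cells seeded at 5 × 10^4 cells/well and grown 24 h in MEM. Compounds came from fresh ethanol stocks; solvent control was 0.1% ethanol. 72 h exposure at 37 °C, 5% CO2. XTT plus electron-coupling reagent (50:1) added for 4 h. Viability expressed as % of solvent control, triplicate on at least two plates (n = 6), mean ± SEM.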

[2] = tested on: Mycolicibacterium smegmatis; experiment: Antimycobacterial activity against Mycobacterium smegmatis ATCC 14468 after 3 days by MTT assay; type: functional; details: ATCC 14468, 72 h
[3] = Cytotoxicity against human MRC5 cells assessed as cell viability at 30 uM after 72 hrs by XTT assay; type: cell-based; details: read-out: Activity; outline: as §1
[4] = tested on: Mycolicibacterium fortuitum; experiment: Antimycobacterial activity against Mycobacterium fortuitum ATCC 6841 after 3 days by MTT assay; type: functional; details: ATCC 6841, 72 h
Mycolicibacterium phlei = experiment: Antimycobacterial activity against Mycobacterium phlei ATCC 11758 after 3 days by MTT assay; type: functional; details: ATCC 11758, 72 h
[5] = tested on: Mycolicibacterium smegmatis; experiment: Antimycobacterial activity against Mycobacterium smegmatis mc2155 after 3 days by MTT assay; type: functional; details: mc2155, 72 h
Outline: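 Broth microdilution MIC. Inoculum grown on Columbia blood agar with 7% defibrinated horse blood, suspended in 0.9% NaCl to 5 × 10^5 cells/mL. Sterile, growth and isoniazid controls were included. Incubated 3 days at 37 °C; methanolic MTT added, dark violet indicating growth. Tests repeated three times.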

[6] = Cytotoxicity against human MRC5 cells assessed as cell viability at 0.12 uM after 72 hrs by XTT proliferation assay; type: cell-based; details: read-out: Activity

Row | SMILES | viability at 72 h, 100 µM [1] [%] | MIC [2] [µg/mL] | viability at 72 h, 30 µM [3] [%] | MIC [4] [µg/mL] | MIC (Mycolicibacterium phlei) [µg/mL] | MIC [5] [µg/mL] | viability at 72 h, 0.12 µM [6] [%]
1 | CCCCCCC/C=C/c1cc(=O)c2ccccc2n1CCC | 7.4 | 4 (≈ 12.8 µM) | 32.9 |  |  |  | 
2 | CCCCCCCCC/C=C/c1cc(=O)c2ccccc2n1CCCCC | 0.38 | 4 (≈ 10.9 µM) | 41.6 |  |  |  | 
3 | NNC(=O)c1ccncc1 [ISONIAZID] |  | 4 (≈ 29.2 µM) |  | 1 (≈ 7.29 µM) | 16 (≈ 117 µM) | 4 (≈ 29.2 µM) | 
4 | C=CCn1c(/C=C/CCCCCCCCCCCC)cc(=O)c2ccccc21 | 0.7 | 16 (≈ 42.2 µM) | 98.2 |  |  |  | 
5 | CCCCCCCC/C=C/c1cc(=O)c2ccccc2n1CC | 0.53 | 4 (≈ 12.8 µM) | 39.2 |  |  |  | 
6 | CCCCCCCC/C=C/c1cc(=O)c2ccccc2n1CCCCC | 0.46 | 2 (≈ 5.66 µM) | 61.7 | 4 (≈ 11.3 µM) | 4 (≈ 11.3 µM) | 1 (≈ 2.83 µM) | 
7 | C#CCn1c(/C=C/CCCCCCCCC)cc(=O)c2ccccc21 | 26.3 | 4 (≈ 11.9 µM) | 92.3 |  |  |  | 
8 | CC[C@]1(O)C[C@@H]2CN(CCc3c([nH]c4ccccc34)[C@@](C(=O)OC)(c3cc4c(cc3OC)N(C)[C@H]3[C@@](O)(C(=O)OC)[C@H](OC(C)=O)[C@]5(CC)C=CCN6CC[C@]43[C@@H]65)C2)C1 [VINBLASTINE] |  |  |  |  |  |  | 60.1
9 | C#CCn1c(/C=C/CCCCCCCCCC)cc(=O)c2ccccc21 | 0.64 | 64 (≈ 183 µM) | 40.7 |  |  |  | 
10 | CCCCCCCC/C=C/c1cc(=O)c2ccccc2n1CCC | 0.5 | 2 (≈ 6.14 µM) | 56.1 | 2 (≈ 6.14 µM) | 2 (≈ 6.14 µM) | 2 (≈ 6.14 µM) | 
11 | C=CCn1c(/C=C/CCCCCCC)cc(=O)c2ccccc21 | 0.53 | 8 (≈ 25.9 µM) | 10.1 |  |  |  | 
12 | C#CCn1c(/C=C/CCCCCCC)cc(=O)c2ccccc21 | 63.9 | 2 (≈ 6.51 µM) | 71.1 | 32 (≈ 104 µM) | 4 (≈ 13 µM) | 2 (≈ 6.51 µM) | 
13 | CCCCCCCCCC/C=C/c1cc(=O)c2ccccc2n1CCCCC | 0.25 | 8 (≈ 21 µM) | 31.6 |  |  |  | 
14 | CCCCCCCCCCCC/C=C/c1cc(=O)c2ccccc2n1CCCC | 0.51 | 128 (≈ 324 µM) | 10.9 |  |  |  | 
15 | CCCCCCCCCCC/C=C/c1cc(=O)c2ccccc2n1CCCCC | 0.25 | 128 (≈ 324 µM) | 11.7 |  |  |  | 
16 | CC[C@@H](CO)NCCN[C@@H](CC)CO [ETHAMBUTOL] |  | 2 (≈ 9.79 µM) |  | 16 (≈ 78.3 µM) | 4 (≈ 19.6 µM) | 4 (≈ 19.6 µM) | 
17 | C=CCn1c(/C=C/CCCCCCCC)cc(=O)c2ccccc21 | 0.63 | 2 (≈ 6.18 µM) | 33 | 4 (≈ 12.4 µM) | 2 (≈ 6.18 µM) | 1 (≈ 3.09 µM) | 
18 | O=C(O)c1cn(C2CC2)c2cc(N3CCNCC3)c(F)cc2c1=O [CIPROFLOXACIN] |  | 0.125 (≈ 0.377 µM) |  |  |  |  | 
19 | C#CCn1c(/C=C/CCCCCCCC)cc(=O)c2ccccc21 | 0.4 | 16 (≈ 49.8 µM) | 43.6 |  |  |  | 
20 | C=CCn1c(/C=C/CCCCCCCCCCC)cc(=O)c2ccccc21 | 1.06 | 4 (≈ 10.9 µM) | 17.9 |  |  |  | 
21 | CCCCCCC/C=C/c1cc(=O)c2ccccc2n1CC | 52.6 | 8 (≈ 26.9 µM) | 96.6 |  |  |  | 
22 | CCCCCCCCCCCC/C=C/c1cc(=O)c2ccccc2n1CCC | 0.72 | 16 (≈ 41.9 µM) | 42.6 |  |  |  | 
23 | CCCCCCCCCC/C=C/c1cc(=O)c2ccccc2n1CCCC | 0.45 | 4 (≈ 10.9 µM) | 42.4 |  |  |  | 
24 | C#CCn1c(/C=C/CCCCCCCCCCCC)cc(=O)c2ccccc21 | 10 | 128 (≈ 339 µM) | 100 |  |  |  | 
